Experimental data collected from several papers.
Protocols differ between the studies behind these lines.
Matrix: plasma
Route: oral

Compound | host | dose | notes | AUC(0-inf)
CC(C)(O)c1ccccc1-c1ccc2[nH]c(/C=C/c3ccc(C(F)(F)F)cc3)nc2c1 | male human | 10 mg | single dose, fasted | 2110 ng·h/mL
CC(C)(Sc1ccncc1-c1ccc(C#N)c2ccccc12)C(=O)O | male human | 20 mg | single dose, fasted, healthy volunteers | 540 ng·h/mL
CO[C@H]1CC[C@H](N2C(=O)CNc3ncc(-c4ccc(C(C)(C)O)nc4)nc32)CC1 | human | 7.5 mg | patients | 353 ng·h/mL
CCc1nc2c(C)cc(N3CCN(CC(=O)N4CC(O)C4)CC3)cn2c1N(C)c1nc(-c2ccc(F)cc2)c(C#N)s1 | human | 600 mg | single dose, fasted, healthy volunteers | 36600 ng·h/mL
C[C@@]1(c2cc(NC(=O)c3ccc(C#N)cn3)ccc2F)C=CSC(N)=N1 | human | 150 mg | single dose | 14500 ng·h/mL
COc1ccc([C@@H]2CN(C(=O)[C@@H](O)CO)C[C@@]2(C)[C@@H](C)O)cc1OC1CN(c2ccc(C)cn2)C1 | human | 40 mg | single dose, healthy volunteers | 9000 ng·h/mL
CC(C)n1cc(C#N)c2cc(-n3cc(C(=O)O)cn3)ccc21 | human | 25 mg | single dose, fasted, healthy volunteers | 5190 ng·h/mL
Cn1cc(-c2ccc(S(=O)(=O)[C@@H]3C[C@@H](C(=O)NC4(C#N)CC4)N(C(=O)C4(C(F)(F)F)CC4)C3)c(C(F)(F)F)c2)cn1 | human | 30 mg | single dose, fasted, healthy volunteers | 3240 ng·h/mL
